# Hits are enriched below; roughly 2.3% of the tested compounds scored in any of these assays.
# PLCb3 inh: blocks human PLC-beta3 enzyme activity | actives 0.18% (n = 370,000) | Purified PLC-beta3, fluorogenic substrate, fluorescence | inhibition, % at 12.2 µM | Q01970; in the data active means inhibition above about 11%;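 further: 0% = median of compound wells on plate and 100% = full blocker control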
# Target sequence (Q01970 whole entry, looked up): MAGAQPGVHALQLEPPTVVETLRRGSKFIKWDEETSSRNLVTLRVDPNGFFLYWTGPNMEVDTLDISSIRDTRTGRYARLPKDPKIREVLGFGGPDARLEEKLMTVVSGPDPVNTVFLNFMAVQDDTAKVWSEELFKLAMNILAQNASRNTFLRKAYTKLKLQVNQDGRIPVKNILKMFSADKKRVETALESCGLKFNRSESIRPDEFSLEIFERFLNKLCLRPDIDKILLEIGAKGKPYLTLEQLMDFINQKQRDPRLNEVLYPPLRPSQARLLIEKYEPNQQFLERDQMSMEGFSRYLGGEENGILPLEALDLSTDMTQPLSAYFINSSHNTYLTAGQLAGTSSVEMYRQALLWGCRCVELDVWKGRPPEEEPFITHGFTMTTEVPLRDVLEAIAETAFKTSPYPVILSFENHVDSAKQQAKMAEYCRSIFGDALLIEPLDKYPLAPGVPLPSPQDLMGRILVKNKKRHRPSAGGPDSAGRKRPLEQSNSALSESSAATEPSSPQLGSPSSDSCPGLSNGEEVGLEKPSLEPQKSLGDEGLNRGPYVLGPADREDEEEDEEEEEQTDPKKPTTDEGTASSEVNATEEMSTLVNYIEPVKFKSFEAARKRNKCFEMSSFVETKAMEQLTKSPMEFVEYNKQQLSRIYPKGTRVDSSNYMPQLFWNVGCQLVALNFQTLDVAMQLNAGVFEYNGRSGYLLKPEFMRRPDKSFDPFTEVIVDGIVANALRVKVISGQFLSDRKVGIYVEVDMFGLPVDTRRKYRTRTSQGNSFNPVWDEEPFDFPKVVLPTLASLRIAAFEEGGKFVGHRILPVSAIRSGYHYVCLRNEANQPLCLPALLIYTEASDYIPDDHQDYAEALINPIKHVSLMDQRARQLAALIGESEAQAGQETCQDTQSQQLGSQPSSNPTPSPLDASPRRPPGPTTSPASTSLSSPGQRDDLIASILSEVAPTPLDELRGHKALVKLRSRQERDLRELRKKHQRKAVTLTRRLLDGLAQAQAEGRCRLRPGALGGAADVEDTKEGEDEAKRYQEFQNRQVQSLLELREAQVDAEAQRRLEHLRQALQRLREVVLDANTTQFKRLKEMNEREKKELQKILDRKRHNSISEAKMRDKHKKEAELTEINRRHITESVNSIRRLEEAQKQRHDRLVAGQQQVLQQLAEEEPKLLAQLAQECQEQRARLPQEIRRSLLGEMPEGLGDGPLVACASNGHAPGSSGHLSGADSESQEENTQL
# ADAM10 inh: ADAM10 inhibition, QFRET primary screen | O14672 | recombinant ADAM10, EDANS/DABCYL FRET peptide cleavage, 3 h | inhibition, % at 7 µM | actives 0.62% (n = 370,000);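 active means inhibition above a per-campaign cutoff equal to the mean of compounds falling between control-based bounds plus 3 SD, cut at about 20% in these data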;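 further: 0% = DMSO wells while the 100% control is not disclosed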
# ADAM17 inh: ADAM17 inhibition, QFRET primary screen; P78536; recombinant ADAM17, EDANS/DABCYL FRET peptide cleavage; inhibition, % at 6.95 µM; actives 0.83% (n = 370,000);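 active means inhibition above the mean of compounds lying between control limits plus 3 SD, set per campaign, cut at about 8.5% in these data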;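 further: 0% = DMSO-only wells as the low control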
# PLCg1 inh: inhibitors of human phospholipase C gamma1; P19174; actives 0.84% (n = 370,000); inhibition, % at 12.2 µM; purified PLC-gamma1, fluorogenic substrate, fluorescence; in the data active means inhibition above about 9.5%
# TbMetRS inhib: blocks T. brucei methionyl-tRNA synthetase activity. purified T. brucei MetRS, ATP depletion, Kinase-Glo luminescence. inhibition, % at 11.9 µM. actives 0.4% (n = 360,000);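 active means inhibition above a per-plate cutoff of the control wells' mean inhibition plus 3 SD, cut at about 5.5% in these data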;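 further: 0% = DMSO wells median and 100% = median of wells with control inhibitor compound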
#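 System: purified T. brucei MetRS enzyme / Detection: Kinase-Glo luciferase luminescence reporting remaining unconsumed ATP / Medium: HEPES buffer with MgCl2, KCl, DTT, spermine, BSA, pyrophosphatase / Replication: singlicate, one well per compound / Evaluation: percent inhibition relative to median high and low control wells / Schedule: 2 h aminoacylation at 25 °C after 15 min preincubation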
# TbMetRS confirm: Trypanosoma brucei MetRS inhibition confirmed; shares compounds with TbMetRS inhib; T. brucei MetRS enzyme, luminescence (ATP depletion); inhibition, % at 11.9 µM; actives 93% (n = 1,400); in the data active means inhibition above about 7%
# Jurkat cytotox: Jurkat T cell cytotoxicity for MetRS hits; shares compounds with TbMetRS inhib; Jurkat cells viability, ATP luminescence; inhibition, % at 8.3 µM; actives 12% (n = 1,400); in the data active means inhibition above about 15%;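 further: 0% = vehicle and 100% = reference inhibitor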
# Tb MetRS inh FP: T. brucei MetRS inhibition, orthogonal assay | shares compounds with TbMetRS inhib | purified T. brucei MetRS, fluorescence polarization | inhibition, % at 11.9 µM | actives 44% (n = 1,400); in the data active means inhibition above about 17%;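 further: 0% = vehicle wells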
# ADAM10 confirm: confirmation of inhibitors of human ADAM10. shares compounds with ADAM10 inh. ADAM10 QFRET peptide cleavage, EDANS fluorescence. inhibition, % at 6.95 µM. actives 1% (n = 2,100). AID 743208;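 active means inhibition above about 20% chosen separately for each screening run, limit read from the data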;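 further: 0% = DMSO wells and 100% = marimastat wells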
# ADAM17 counter: ADAM17 inhibition, counter-screen for ADAM10 exosite hits; shares compounds with ADAM10 inh; ADAM17 QFRET peptide cleavage, EDANS fluorescence; inhibition, % at 6.95 µM; actives 0.5% (n = 2,100); AID 743214;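 active means mean triplicate inhibition above the solvent-only control wells' mean plus 3 SD, cut at about 12% in these data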;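 further: 0% = DMSO wells and 100% = marimastat wells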
# ADAM10 ctr: inhibits human ADAM10 in ADAM17 exosite counter-screen | AID 743256 | shares compounds with ADAM17 inh | recombinant ADAM10, EDANS/DABCYL FRET peptide cleavage, 3 h | actives 47% (n = 2,900) | inhibition, % at 6.95 µM;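 active means mean inhibition over the triplicate runs exceeds the activity threshold set in the earlier primary screen, cut at about 20% in these data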;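 further: 0% = DMSO wells and 100% = marimastat wells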
# ADAM17 confirm: human ADAM17 inhibition, confirmation; AID 743257; inhibition, % at 6.95 µM; actives 65% (n = 2,900); recombinant ADAM17, EDANS/DABCYL QFRET peptide cleavage; shares compounds with ADAM17 inh;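 active means mean inhibition across replicates above the hit cutoff set in the primary screen, cut at about 8.5% in these data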;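 further: 0% = DMSO wells and 100% = marimastat wells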
# * hit, by the source's call; . = no result shown.
SMILES,PLCb3 inh,ADAM10 inh,ADAM17 inh,PLCg1 inh,TbMetRS inhib,TbMetRS confirm,Jurkat cytotox,Tb MetRS inh FP,ADAM10 confirm,ADAM17 counter,others
CCNC(=O)CCCOc1ccc(Cl)cc1Cl,3.9,3.2,1.2,3.0,6.3*,14.1*,3.0,7.7,.,.,
COc1ccccc1NS(=O)(=O)c1cccc(NC(=O)Nc2cccc(Cl)c2)c1,-1.5,30.7*,8.5,0.3,31.1*,41.1*,7.3,71.9*,10.6,3.7,
CC(=O)c1ccc(N2CCN(C(=O)CCCn3c(=O)[nH]c4ccccc4c3=O)CC2)cc1,-12.9,-7.7,-3.7,-2.8,23.1*,32.5*,4.0,16.3,.,.,
Cn1c(NCc2cc(Br)ccc2O)nc2ccccc21,3.8,20.6*,4.8,5.3,41.3*,57.6*,6.1,24.4*,0.9,0.5,
O=C(NCc1nc2ccccc2[nH]1)C1=C[C@H](c2coc3ccccc3c2=O)C[C@H](OCc2ccc(CO)cc2)O1,-6.0,24.1*,5.5,1.1,23.7*,58.1*,0.7,32.3*,3.2,1.1,
CN(C)c1cc(Cl)c2nonc2c1N,-16.4,-9.1,-0.8,6.8,5.7*,3.6,0.1,2.0,.,.,
OC(c1cc(F)cc(Cl)c1)c1ncc(-c2ccc(Cl)cc2)[nH]1 (configuration not stated),4.2,29.1*,17.3*,4.6,34.3*,68.6*,11.8,47.4*,4.8,0.3,ADAM10 ctr=21.4*;ADAM17 confirm=11.2*
O=C(COC(=O)CCCOc1ccc(Cl)cc1Cl)NCc1ccccc1,0.9,11.4,5.6,1.1,40.4*,56.7*,-5.4,42.9*,.,.,
COC(=O)c1cccc(NC(=O)Cn2cnc3c2c(=O)n(C)c(=O)n3C)c1,4.7,0.4,-1.4,1.1,-0.1,.,.,.,.,.,
Cc1ccc(C(CNS(=O)(=O)c2ccc(Cl)cc2)N2CCN(C)CC2)cc1 (configuration not stated),1.9,-4.6,-3.4,1.4,-0.5,.,.,.,.,.,
O=C(CN1c2ccccc2Sc2ccccc21)N/N=C/c1ccccc1,-5.2,3.7,1.4,-0.7,-0.3,.,.,.,.,.,
COc1ccc(NC(=O)C2CC(=O)n3c(nc4ccccc43)N2)cc1 (configuration not stated),-117.0,-0.6,-1.2,2.2,-0.2,.,.,.,.,.,
Cc1cc(SCC(=O)N/N=C/c2ccc(O)c(O)c2)c(C)cc1Br,3.8,29.4*,4.2,-1.4,41.2*,82.3*,15.1*,55.6*,5.6,1.7,
O=C(NCCc1ccncc1)Nc1ccc(F)cc1,-7.0,-7.1,-6.9,-1.9,-1.4,.,.,.,.,.,
Cc1ccc(NC(=O)c2nc[nH]c2C(=O)NCCCCCNC(=O)OC(C)(C)C)cc1,1.6,-2.8,-1.4,3.2,0.5,.,.,.,.,.,
Cc1ccc(-n2c(SCC(N)=O)nc3c(oc4ccccc43)c2=O)cc1,-2.9,9.5,-1.2,2.5,-0.6,.,.,.,.,.,
COC(=O)c1c(N)[nH]c(C(=O)c2ccccc2)c1-c1ccccc1Br,-14.9,-4.6,0.2,-13.3,-1.0,.,.,.,.,.,
O=C(COc1ncnc2ccccc12)N1CCN(c2ccccc2)CC1,1.2,-2.8,-2.8,0.6,-0.1,.,.,.,.,.,
O=C(NCc1cccc(C(F)(F)F)c1)c1cccc(S(=O)(=O)NCc2ccccc2)c1,-0.8,18.0,12.0*,4.9,23.1*,21.8*,6.0,7.8,.,.,ADAM10 ctr=24.2*;ADAM17 confirm=11.2*
CCO[C@@H]1OC(C(=O)NCc2nc3ccccc3[nH]2)=C[C@H](c2csc3ccccc23)[C@H]1CCCO,-0.1,20.5*,2.6,-0.8,86.3*,93.3*,2.6,97.1*,4.4,1.7,
Cc1onc(-c2ccccc2Cl)c1C(=O)NCc1nnnn1-c1ccc(F)c(F)c1,3.5,1.0,-4.7,-0.2,0.6,.,.,.,.,.,
Nc1nc(N)c(-c2cccc(C(F)(F)F)c2)c(Cc2cccc(C(F)(F)F)c2)n1,1.3,36.5*,14.6*,4.0,15.9*,60.1*,-6.3,34.2*,0.6,0.3,
O=C(c1ccncc1)c1ccc(N2CCN(C3CC(=O)N(Cc4ccccc4)C3=O)CC2)cc1 (configuration not stated),-7.0,11.6,3.6,-5.3,15.1*,27.7*,12.6,5.6,.,.,
O=C1C[C@@H]2c3c(cccc3CN1Cc1ccccc1Br)C[C@@H](O)[C@H]2O,2.3,4.2,1.2,-2.2,-0.4,.,.,.,.,.,
Cc1csc(-c2ccc3cc(Cl)cc(Cl)c3n2)n1,-3.9,-35.8,-9.7,-4.2,0.1,.,.,.,.,.,
SMILES,PLCb3 inh,ADAM10 inh,ADAM17 inh,PLCg1 inh,TbMetRS inhib,TbMetRS confirm,Jurkat cytotox,Tb MetRS inh FP,ADAM10 confirm,ADAM17 counter,others
CCOC(=O)CNC(=O)CSc1nnc(-c2cccs2)o1,-7.0,-4.3,0.8,2.0,.,.,.,.,.,.,
CCC(C(=O)Nc1c(C)cccc1C)n1c(-c2cnc(C)cn2)nc2ccccc21 (configuration not stated),-24.2,-55.0,-16.8,-13.9,0.4,.,.,.,.,.,
CCCCN1C[C@H](c2ccc(OC)cc2)[C@@H](CC(=O)Nc2ccc(Br)cc2)C1=O,6.5,10.3,14.0*,7.8,44.8*,67.6*,8.7,34.0*,.,.,ADAM10 ctr=4.2;ADAM17 confirm=4.1
COc1ccc(-c2nnc(SC(C(=O)c3c[nH]c4ccccc34)c3ccccc3)n2N)cc1OC (configuration not stated),2.1,22.2*,7.8,4.1,16.2*,27.6*,2.9,18.1*,4.6,1.4,
CCOC(=O)c1ccc(-c2ccc(/C=N/NC(=O)Cc3nnc(N)s3)o2)cc1,-300.9,-252.2,-96.2,-205.0,-0.2,.,.,.,.,.,
O=C(C(=O)N1CCN(c2ccccc2Cl)CC1)c1c[nH]c2ccccc12,-2.1,25.9*,13.7*,1.8,12.9*,24.1*,18.0*,7.5,6.2,0.8,ADAM10 ctr=20.6*;ADAM17 confirm=11.8*
Cc1cc(C)c(S(=O)(=O)Nc2cccc(-n3cnnn3)c2)c(C)c1,1.3,-2.5,3.4,0.9,2.2,.,.,.,.,.,

# Screening results as filed in PubChem BioAssay.
